{"source": "ChEMBL document CHEMBL4422698", "about": "“Wortmannin and Wortmannine Analogues from an Undescribed Niesslia sp” (2019)", "key": {"Staphylococcus aureus": {"tested_on": "Staphylococcus aureus", "experiment": "Antibacterial activity against Staphylococcus aureus ATCC 43330 assessed as zone of inhibition at 50 ug/disk by disk diffusion method", "type": "functional, organism-based", "outline": "(§1)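 Agar disk diffusion zone-of-inhibition assay on C. albicans ATCC 10231, C. neoformans H99 and S. aureus ATCC 43330, run per NCCLS recommendations. Compound applied at 50 μg/disk, amphotericin B control at 25 μg/disk. Inhibition zone diameter recorded in mm.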"}, "Cryptococcus neoformans [1]": {"tested_on": "Cryptococcus neoformans", "experiment": "Antifungal activity against Cryptococcus neoformans H99 assessed as zone of inhibition at 50 ug/disk by disk diffusion method", "type": "functional", "conditions": "for inhibition zone (IZ): var grubii H99; for zone of inhibition at 50 µg/disc: var grubii H99, read-out: IZ", "outline": "as §1"}, "Candida albicans [2]": {"tested_on": "Candida albicans", "experiment": "Antifungal activity against Candida albicans ATCC 10231 assessed as zone of inhibition at 50 ug/disk by disk diffusion method", "type": "functional", "conditions": "for zone of inhibition at 50 µg/disc: read-out: IZ", "outline": "as §1"}, "Candida albicans [3]": {"tested_on": "Candida albicans", "experiment": "Antifungal activity against Candida albicans ATCC 10231 measured after 48 hrs by broth microdilution method", "type": "functional", "conditions": "ATCC 10231, 48 h", "outline": "(§2)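 NCCLS serial broth microdilution in RPMI-1640 with 0.165 M MOPS, pH 7.0. Compounds dissolved in DMSO and serially diluted in the medium. MIC-50 taken spectrophotometrically as the lowest concentration giving 50% growth inhibition versus the untreated control. Read at 48 h for C. albicans and A. fumigatus, 72 h for C. neoformans.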"}, "[4]": {"tested_on": "Schizosaccharomyces pombe", "experiment": "Ratio of MIC50 for Schizosaccharomyces pombe isolate MJ1682 harboring efflux mutant to MIC50 for Schizosaccharomyces pombe SAK1", "type": "functional", "outline": "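S. pombe efflux mutant MJ1682 (caf5::bsdR pap1-del pmd1-del mfs1-del bfr1-del) and wild-type SAK1 grown in YES medium for 72 h with serially diluted compound. Viability read on a plate reader with Alamar Blue, itraconazole as positive control. Ratio of the MIC50 of the mutant to that of the wild type.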"}, "Candida albicans [5]": {"tested_on": "Candida albicans", "experiment": "Antifungal activity against Candida albicans ATCC 10231 at 25 uM measured after 24 hrs"}, "Cryptococcus neoformans [6]": {"tested_on": "Cryptococcus neoformans", "experiment": "Antifungal activity against Cryptococcus neoformans H99 measured after 72 hrs by broth microdilution method", "type": "functional", "conditions": "var grubii H99 ", "outline": "as §2"}, "Aspergillus fumigatus": {"tested_on": "Aspergillus fumigatus", "experiment": "Antifungal activity against Aspergillus fumigatus measured after 48 hrs by broth microdilution method", "type": "functional", "outline": "as §2"}, "Candida albicans [7]": {"tested_on": "Candida albicans", "experiment": "Antifungal activity against Candida albicans ATCC 10231 assessed as zone of inhibition at 25 ug/disk by disk diffusion method", "type": "functional", "conditions": "read-out: IZ"}, "Cryptococcus neoformans [8]": {"tested_on": "Cryptococcus neoformans", "experiment": "Antifungal activity against Cryptococcus neoformans H99 assessed as zone of inhibition at 25 ug/disk by disk diffusion method", "type": "functional", "conditions": "var grubii H99, read-out: IZ", "outline": "as §1"}}, "note": "Calls of active or inactive are those of the source. The rule behind the calls is not given here.", "data": [{"molecule": "CCC(C)C(=O)O[C@@H]1C[C@]2(C)C(=O)CC[C@H]2C2=C1[C@@]1(C)[C@@H](COC)OC(=O)[C@@H]3[C@@H](O)NC(=O)[C@@]31C2=O", "note": "(stereo not given in full)", "values": [{"measurement": "inhibition zone (IZ)", "setting": "Staphylococcus aureus", "value": "inactive"}, {"measurement": "inhibition zone (IZ)", "setting": "Cryptococcus neoformans [1]", "value": "inactive"}, {"measurement": "inhibition zone (IZ)", "setting": "Candida albicans [2]", "value": "inactive"}]}, {"molecule": "CCC(C)C(=O)O[C@@H]1C[C@]2(C)C(=O)CC[C@H]2C2=C1[C@@]1(C)[C@@H](COC)OC(=O)[C@@H]3[C@H](O)NC(=O)[C@@]31C2=O", "note": "(stereo not given in full)", "values": [{"measurement": "inhibition zone (IZ)", "setting": "Staphylococcus aureus", "value": "inactive"}, {"measurement": "inhibition zone (IZ)", "setting": "Cryptococcus neoformans [1]", "value": "inactive"}, {"measurement": "inhibition zone (IZ)", "setting": "Candida albicans [2]", "value": "inactive"}]}, {"molecule": "COC[C@H]1OC(=O)[C@@H]2[C@@H](O)NC(=O)[C@@]23C(=O)C2=C([C@H](OC(=O)C(C)C)C[C@]4(C)C(=O)CC[C@@H]24)[C@@]13C", "values": [{"measurement": "inhibition zone (IZ)", "setting": "Staphylococcus aureus", "value": "inactive"}, {"measurement": "inhibition zone (IZ)", "setting": "Cryptococcus neoformans [1]", "value": "inactive"}, {"measurement": "inhibition zone (IZ)", "setting": "Candida albicans [2]", "value": "inactive"}]}, {"molecule": "CCC(C)C(=O)O[C@@H]1C[C@]2(C)C(=O)CC[C@H]2C2=C1[C@]1(C)c3c(coc3C2=O)C(=O)O[C@@H]1COC", "note": "(stereo not given in full)", "values": [{"measurement": "inhibition zone (IZ)", "setting": "Staphylococcus aureus", "value": "inactive"}, {"measurement": "zone of inhibition at 50 µg/disc", "setting": "Cryptococcus neoformans [1]", "value": 16, "unit": "mm"}, {"measurement": "MIC50", "setting": "Candida albicans [3]", "value": 200, "unit": "µM"}, {"measurement": "Ratio", "setting": "[4]", "value": 0.1}, {"measurement": "Activity", "setting": "Candida albicans [5]", "value": "Active"}, {"measurement": "zone of inhibition at 50 µg/disc", "setting": "Candida albicans [2]", "value": 25, "unit": "mm"}, {"measurement": "MIC50", "setting": "Cryptococcus neoformans [6]", "value": 100, "unit": "µM"}, {"measurement": "MIC50", "setting": "Aspergillus fumigatus", "value": 200, "unit": "µM"}]}, {"molecule": "C[C@@H]1[C@H](O)[C@@H](C)/C=C/C=C/C=C/C=C/C=C/C=C/C=C/[C@H](O[C@@H]2O[C@H](C)[C@@H](O)[C@H](N)[C@@H]2O)C[C@@H]2O[C@](O)(C[C@@H](O)C[C@@H](O)[C@H](O)CC[C@@H](O)C[C@@H](O)CC(=O)O[C@H]1C)C[C@H](O)[C@H]2C(=O)O", "note": "[AMPHOTERICIN B]", "values": [{"measurement": "zone of inhibition at 25 µg/disc", "setting": "Candida albicans [7]", "value": 10, "unit": "mm"}, {"measurement": "zone of inhibition at 25 µg/disc", "setting": "Cryptococcus neoformans [8]", "value": 13, "unit": "mm"}]}, {"molecule": "COC[C@H]1OC(=O)c2coc3c2[C@@]1(C)C1=C(C3=O)[C@@H]2CCC(=O)[C@@]2(C)C[C@H]1OC(=O)C(C)C", "values": [{"measurement": "inhibition zone (IZ)", "setting": "Staphylococcus aureus", "value": "inactive"}, {"measurement": "zone of inhibition at 50 µg/disc", "setting": "Cryptococcus neoformans [1]", "value": 13, "unit": "mm"}, {"measurement": "zone of inhibition at 50 µg/disc", "setting": "Candida albicans [2]", "value": 25, "unit": "mm"}]}, {"molecule": "COC[C@H]1OC(=O)[C@@H]2[C@H](O)NC(=O)[C@@]23C(=O)C2=C([C@H](OC(=O)C(C)C)C[C@]4(C)C(=O)CC[C@@H]24)[C@@]13C", "values": [{"measurement": "inhibition zone (IZ)", "setting": "Staphylococcus aureus", "value": "inactive"}, {"measurement": "inhibition zone (IZ)", "setting": "Cryptococcus neoformans [1]", "value": "inactive"}, {"measurement": "inhibition zone (IZ)", "setting": "Candida albicans [2]", "value": "inactive"}]}]}
